Results published in ChEMBL document CHEMBL1150415 (J Med Chem, 2008).
Activity calls are given as the source filed them. The calls are words filed in the database; no cut-off is given here.

How the values were obtained:
[1] = Oral bioavailability in rat; type: ADME, organism-based; settings: in vivo
Rattus norvegicus [2] = assay: Reduction in cartilage damage in Freund's adjuvant-induced arthritis Lewis rat model at 50 mg/kg, po for 11 days; type: functional, organism-based; design: dose 50 mg/kg
In short: (§1)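 Arthritis was induced in Lewis rats by intradermal complete Freund's adjuvant at the base of the tail. Oral treatment began on day 8, when mean clinical joint scores were 12, and continued for 11 days. Tarsal joints were taken at necropsy and lesions were scored histologically in blinded fashion.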

Rattus norvegicus [3] = assay: Inhibition of carrageenan-induced paw edema in Sprague-Dawley rat administered 2 hrs before carrageenan challenge at 25 mg/kg, po; type: functional
[4] = Inhibition of cytosolic phospholipase A2alpha
[5] = Plasma concentration in adjuvant-induced arthritis Lewis rat model at 50 mg/kg, po after 16 hrs; type: ADME, organism-based; design: dose 50 mg/kg, route oral
[6] = test system: Prostaglandin G/H synthase 1, cyclooxygenase-1; assay: Inhibition of COX1 in microsomes at 100 uM
MC9 [7] = assay: Inhibition of LTB4 production in mouse MC9 cells; type: functional, cell-based
Rattus norvegicus [8] = assay: Reduction in synovitis damage in Freund's adjuvant-induced arthritis Lewis rat model at 25 mg/kg, po for 11 days; type: functional, organism-based; design: dose 25 mg/kg; in short: as §1
Ovis aries [9] = assay: Effect on late asthmatic response in Ascaris Suum antigen-induced reversible airway bronchoconstriction sheep model assessed as reduction in lung resistance at 10 mg/kg, po bid administered 2 hrs before antigen challenge measured 5 to 8 hrs after challenge; type: functional; design: scale not given: the % may be the effect or the level left
[10] = Plasma concentration in adjuvant-induced arthritis Lewis rat model at 5 mg/kg, po after 16 hrs; type: ADME, organism-based; design: dose 5 mg/kg, route oral
[11] = Inhibition of cytosolic phospholipase A2alpha by GLU micelle assay
In short: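 Micellar assay with 7-hydroxycoumarinyl-γ-linolenate (GLU) substrate, presenting inhibitor and substrate to the enzyme in high-lipid micelles. Each run gives the mean of duplicate assays, and values come from at least two runs.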

Rattus norvegicus [12] = assay: Inhibition of PGE2 production in carrageenan-stimulated rat air pouch model at 5 mg/kg, po after 6 hrs; type: functional
In short: (§2)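 Carrageenan was injected into a preformed air pouch 2 h after oral drug. Pouch contents were removed 6 h later and PGE2 was quantified.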

[13] = Ratio of AUC in Sprague-Dawley rat at 25 mg/kg, po to IC50 for TXB2 production in Sprague-Dawley rat whole blood; type: functional
Blood [14] = assay: Inhibition of PGF2alpha production in human whole blood at 0.039 uM; type: functional
In short: (§3)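 Human whole blood stimulated with calcium ionophore A23187 at 30 µM. Several arachidonic acid metabolites (LTB4, PGE2, PGF2α, TXB2) and PAF production were quantified.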

MC9 [15] = assay: Inhibition of PGF2alpha production in mouse MC9 cells; type: functional, cell-based
Mus musculus = assay: Plasma concentration in collagen-induced arthritis mouse model at 100 mg/kg, po twice daily after 12 to 14 hrs; type: ADME, organism-based; design: dose 100 mg/kg, route oral; settings: in vivo
[16] = test system: Prostaglandin G/H synthase 2, cyclooxygenase-2; assay: Inhibition of COX2 in microsomes at 100 uM
[17] = Plasma clearance in Sprague-Dawley rat at 2 mg/kg, iv; type: ADME, organism-based; design: dose 2 mg/kg, route intravenous
[18] = Plasma concentration in collagen-induced arthritis mouse model at 100 mg/kg, po twice daily after 3 hrs; type: ADME, organism-based; design: dose 100 mg/kg, route oral
Rattus norvegicus [19] = assay: Inhibition of carrageenan-induced paw edema in po dosed Sprague-Dawley rat administered 2 hrs before carrageenan challenge; type: functional
[20] = Inhibition of secreted phospholipase A2 at 0.5 uM
In short: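 Type II secreted PLA2 activity measured with PAPE (1-palmitoyl-2-arachidonoyl-sn-glycero-3-phosphoethanolamine) liposomes as substrate.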

[21] = Inhibition of cytosolic phospholipase A2alpha at 0.020 uM
In short: (§4)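 Isolated enzyme activity on PAPC (1-palmitoyl-2-arachidonoyl-sn-glycero-3-phosphocholine) liposome substrate.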

[22] = Plasma concentration in adjuvant-induced arthritis Lewis rat model at 5 mg/kg, po after 4 hrs; type: ADME, organism-based; design: dose 5 mg/kg, route oral
Blood [23] = assay: Inhibition of TXB2 production in human whole blood at 0.039 uM; type: functional; in short: as §3
Ovis aries [24] = assay: Inhibition of acute hyperresponsiveness in Ascaris Suum antigen-induced reversible airway bronchoconstriction sheep model assessed as reduction in lung resistance at 10 mg/kg, po bid administered and measured after 16 hrs
Blood [25] = assay: Inhibition of PGE2 production in human whole blood at 0.039 uM; type: functional; in short: as §3
Rattus norvegicus [26] = assay: Reduction in synovitis damage in Freund's adjuvant-induced arthritis Lewis rat model at 5 mg/kg, po for 11 days; type: functional, organism-based; design: dose 5 mg/kg; in short: as §1
MC9 [27] = assay: Inhibition of PGF2apha production in arachidonic acid-stimulated mouse MC9 cells; type: functional, cell-based
Rattus norvegicus [28] = assay: Reduction in synovitis damage in Freund's adjuvant-induced arthritis Lewis rat model at 50 mg/kg, po for 11 days; type: functional, organism-based; design: dose 50 mg/kg; in short: as §1
Rattus norvegicus [29] = assay: Inhibition of PGE2 production in carrageenan-stimulated orally dosed rat air pouch model after 6 hrs; type: functional; settings: po; in short: as §2
Rattus norvegicus [30] = assay: Reduction in cartilage damage in Freund's adjuvant-induced arthritis Lewis rat model at 5 mg/kg, po for 11 days; type: functional, organism-based; design: dose 5 mg/kg; in short: as §1
[31] = target: T1, Cytosolic phospholipase A2 gamma (Homo sapiens) (UniProt Q9UP65); assay: Inhibition of cytosolic phospholipase A2gamma at 0.5 uM; in short: as §4
T1 sequence (whole entry): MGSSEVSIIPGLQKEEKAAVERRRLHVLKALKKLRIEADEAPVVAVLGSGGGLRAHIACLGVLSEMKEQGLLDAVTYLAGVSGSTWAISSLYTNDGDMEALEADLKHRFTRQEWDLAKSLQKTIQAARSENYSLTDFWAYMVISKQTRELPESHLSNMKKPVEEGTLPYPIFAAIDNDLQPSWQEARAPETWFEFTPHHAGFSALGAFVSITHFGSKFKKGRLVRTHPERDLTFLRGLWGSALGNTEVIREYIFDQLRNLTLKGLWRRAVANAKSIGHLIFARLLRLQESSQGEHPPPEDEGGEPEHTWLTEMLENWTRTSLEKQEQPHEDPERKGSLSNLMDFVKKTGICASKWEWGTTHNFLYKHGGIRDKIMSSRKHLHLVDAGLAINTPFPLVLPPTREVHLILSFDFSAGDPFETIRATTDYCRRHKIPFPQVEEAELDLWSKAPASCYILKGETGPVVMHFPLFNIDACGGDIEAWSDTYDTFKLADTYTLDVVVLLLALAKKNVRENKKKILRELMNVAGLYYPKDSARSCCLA

Blood [32] = assay: Inhibition of LTB4 production in human whole blood at 0.039 uM; type: functional; in short: as §3
[33] = Plasma concentration in adjuvant-induced arthritis Lewis rat model at 50 mg/kg, po after 4 hrs; type: ADME, organism-based; design: dose 50 mg/kg, route oral
[34] = Plasma concentration in adjuvant-induced arthritis Lewis rat model at 25 mg/kg, po after 16 hrs; type: ADME, organism-based; design: dose 25 mg/kg, route oral
Blood [35] = assay: Inhibition of PAF production in human whole blood at 0.039 uM; type: functional; in short: as §3
[36] = target: T2, Cytosolic phospholipase A2 beta (Homo sapiens) (UniProt P0C869); assay: Inhibition of cytosolic phospholipase A2beta at 0.5 uM; in short: as §4
T2 sequence (whole entry): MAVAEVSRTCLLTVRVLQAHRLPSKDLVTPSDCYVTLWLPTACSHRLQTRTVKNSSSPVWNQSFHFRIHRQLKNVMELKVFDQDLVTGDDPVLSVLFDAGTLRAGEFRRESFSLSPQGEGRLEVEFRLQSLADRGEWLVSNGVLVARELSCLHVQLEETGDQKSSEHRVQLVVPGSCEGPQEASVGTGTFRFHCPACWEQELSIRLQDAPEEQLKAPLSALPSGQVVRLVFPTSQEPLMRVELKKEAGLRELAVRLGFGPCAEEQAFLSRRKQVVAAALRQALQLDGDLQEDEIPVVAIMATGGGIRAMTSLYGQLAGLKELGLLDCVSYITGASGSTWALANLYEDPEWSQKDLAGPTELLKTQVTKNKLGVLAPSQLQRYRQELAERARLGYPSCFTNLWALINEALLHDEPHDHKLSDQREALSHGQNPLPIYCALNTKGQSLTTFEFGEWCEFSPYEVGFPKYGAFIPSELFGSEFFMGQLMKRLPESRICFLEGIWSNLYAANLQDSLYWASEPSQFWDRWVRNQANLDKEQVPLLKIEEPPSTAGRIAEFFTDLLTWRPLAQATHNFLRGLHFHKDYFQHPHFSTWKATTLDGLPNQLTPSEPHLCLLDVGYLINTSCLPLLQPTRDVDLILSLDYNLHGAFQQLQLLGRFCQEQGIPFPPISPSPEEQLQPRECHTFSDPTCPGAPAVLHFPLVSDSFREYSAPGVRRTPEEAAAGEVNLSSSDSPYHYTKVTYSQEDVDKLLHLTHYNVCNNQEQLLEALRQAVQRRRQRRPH

[37] = Plasma concentration in adjuvant-induced arthritis Lewis rat model at 25 mg/kg, po after 4 hrs; type: ADME, organism-based; design: dose 25 mg/kg, route oral
Rattus norvegicus [38] = assay: Reduction in cartilage damage in Freund's adjuvant-induced arthritis Lewis rat model at 25 mg/kg, po for 11 days; type: functional, organism-based; design: dose 25 mg/kg; in short: as §1

## Cc1cccc(C)c1CS(=O)(=O)NCCc1c(CCCc2ccc(C(=O)O)cc2)c2cc(Cl)ccc2n1C(c1ccccc1)c1ccccc1
[1]
  bioavailability: 4%
Rattus norvegicus [2]
  Activity: Active
Rattus norvegicus [3]
  inhibition in vivo at 25 mg/kg: 34%
[4]
  IC50: < 10 nM
[5]
  concentration at 16 h: 110 ng/mL
[6]
  Activity: inactive
MC9 [7]
  IC50: 12 nM
Rattus norvegicus [8]
  Activity: Active
Ovis aries [9]
  Activity: 85%
[10]
  concentration at 16 h: 26 ng/mL
[11]
  IC50: 10 nM
Rattus norvegicus [12]
  inhibition in vivo at 5 mg/kg: > 50%
[13]
  Ratio: 160 h
Blood [14]
  inhibition at 0.039 µM: 72%
MC9 [15]
  IC50: 6 nM
Mus musculus
  Cp: 118 ng/mL
[16]
  Activity: inactive
[17]
  clearance: 3 mL/min/kg
[18]
  concentration at 3 h: 923 ng/mL
Rattus norvegicus [19]
  ED50: 8 mg/kg
[20]
  Activity: inactive
[21]
  inhibition: > 90%
[22]
  concentration at 4 h: 69 ng/mL
Blood [23]
  inhibition at 0.039 µM: 72%
Ovis aries [24]
  Activity: Active
Blood [25]
  inhibition at 0.039 µM: 79%
Rattus norvegicus [26]
  Activity: Active
MC9 [27]
  IC50: > 1000 nM
Rattus norvegicus [28]
  Activity: Active
Rattus norvegicus [29]
  ED50: 3.5 mg/kg
Rattus norvegicus [30]
  Activity: Active
[31]
  Activity: inactive
Blood [32]
  inhibition at 0.039 µM: 78%
[33]
  concentration at 4 h: 1140 ng/mL
[34]
  concentration at 16 h: 73 ng/mL
Blood [35]
  inhibition at 0.039 µM: 57%
[36]
  Activity: inactive
[37]
  concentration at 4 h: 698 ng/mL
Rattus norvegicus [38]
  Activity: Active
